From article PMC10432884 (Clinical and Translational Science, 2023)
Like-named read-outs stand apart in the source and are kept apart here.

Key:
[1] = system: healthy subjects; experiment: First-in-human trial, food-interaction; assay type: in vivo
Procedure, shortened: (§1)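 Safety covered all dosed subjects in the SAD, MAD and FI phases: AEs (MedDRA 21.1), concomitant medication, vital signs, ECGs, physical exams and safety labs. BP was taken after 5 min supine, then ≥1 min sitting and 1–3 min standing. Orthostasis was defined as an SBP fall ≥20 mmHg or DBP fall ≥10 mmHg within 3 min standing. TEAEs were summarized by treatment, organ class, severity and drug-relatedness.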

[2] = SAD phase pharmacokinetics; assay type: in vivo, human; conditions: for AUC(0-t) / Tmax / AUC(0-inf) / Cmax / half-life: human, plasma, oral; for AUC(0-t): AUClast; for AUC(0-inf): AUCinf; for Cmax: C max
Procedure, shortened: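 Single oral doses of 0.3–50 mg after ≥10 h fast. Plasma (K-EDTA) was sampled predose and […]; urine was collected for 48 h. Assay was validated LC-MS/MS (plasma LLOQ 1.00 ng/mL; below-LLOQ set to 0). AUClast, Cmax and Tmax were derived at all doses; AUCinf, clearance and t1/2 from 10 mg upward. Urinary excretion and renal clearance were also derived. Steady-state time was estimated from these SAD data.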

[3] = system: rodents; conditions: in vivo; cited from earlier work
[4] = Plasma protein binding, equilibrium dialysis; assay type: in vitro ADME, human; conditions: assumed from protein binding
Procedure, shortened: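 In vitro equilibrium dialysis of test compound at 1 and 10 μM in human plasma (also mouse, rat, dog and monkey). Mean percentage bound was determined. The free fraction was used to correct CSF/plasma concentration ratios.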

[5] = system: healthy subjects
[6] = system: healthy subjects; experiment: First-in-human trial, all phases: overall safety and tolerability; assay type: in vivo
Procedure, shortened: as §1

[7] = FI sequence 10 mg Fasted‐Fed (n = 7)
[8] = FI sequence 10 mg Fed‐Fasted (n = 7)
[9] = both, 10 mg, GeoMean, SAD 10 mg
[10] = SAD pooled zagociguat group (n = 42)

Fc1ccccc1Cc1nc(-c2nc(C(F)(F)F)n[nH]2)cn2ccnc12 [zagociguat, 8‐(2‐fluorobenzyl)‐6‐(3‐(trifluoromethyl)‐1H‐1,2,4‐triazol‐5‐yl)imidazo[1,2‐a]pyrazine]
Orthostatic hypotension events ([1]; FI phase): No orthostatic hypotension events | Subjects with dizziness TEAEs ([1]; FI phase, 10 mg, fed and fasted): Three | Subjects discontinued from study drug due to ≥1 TEAE [1, 7]: 0 n | Subjects with ≥1 SAE [1, 7]: 0 n | Subjects with ≥1 study drug related TEAE [1, 7]: 2 n | TEAEs [1, 7]: 7 n | Subjects discontinued from study drug due to ≥1 TEAE [1, 8]: 0 n | Subjects with ≥1 SAE [1, 8]: 0 n | Subjects with ≥1 study drug related TEAE [1, 8]: 1 n | TEAEs [1, 8]: 7 n | Dose level from which detectable in urine ([2]; SAD): 10 mg | AUC(0-t) ([2]; both, 3 mg, GeoMean, SAD 3 mg): 11.4 µg·h/mL | AUC(0-t) ([2]; both, 3 mg, Median, SAD 3 mg): 11.2 µg·h/mL | Tmax ([2]; both, 3 mg, T max, Median, SAD 3 mg): 2.1 h | AUC(0-inf) [2, 9]: 92.3 µg·h/mL | AUC(0-inf) ([2]; both, 10 mg, Median, SAD 10 mg): 95 µg·h/mL | AUC(0-t) [2, 9]: 57.6 µg·h/mL | AUC(0-t) ([2]; both, 10 mg, Median, SAD 10 mg): 57.9 µg·h/mL | Cmax [2, 9]: 1190 ng/mL | Cmax ([2]; both, 10 mg, Median, SAD 10 mg): 1290 ng/mL | Tmax ([2]; both, 10 mg, T max, Median, SAD 10 mg): 3.5 h | half-life ([2]; both, 10 mg, t 1/2, GeoMean, SAD 10 mg): 63.4 h | half-life ([2]; both, 10 mg, t 1/2, Median, SAD 10 mg): 64.8 h | Cmax ([2]; both, 20 mg, GeoMean, SAD 20 mg): 2190 ng/mL | AUC(0-t) ([2]; 0.3 mg, GeoMean, SAD 0.3 mg): 1.06 µg·h/mL | AUC(0-t) ([2]; 0.3 mg, Median, SAD 0.3 mg): 1.09 µg·h/mL | Cmax ([2]; 0.3 mg, GeoMean, SAD 0.3 mg): 40 ng/mL | Cmax ([2]; 0.3 mg, Median, SAD 0.3 mg): 40.5 ng/mL | Tmax ([2]; 0.3 mg, T max, Median, SAD 0.3 mg): 0.8 h | AUC(0-t) ([2]; 1 mg, GeoMean, SAD 1 mg): 4.34 µg·h/mL | AUC(0-t) ([2]; 1 mg, Median, SAD 1 mg): 4.46 µg·h/mL | Cmax ([2]; 1 mg, GeoMean, SAD 1 mg): 142 ng/mL | Cmax ([2]; 1 mg, Median, SAD 1 mg): 150 ng/mL | Tmax ([2]; 1 mg, T max, Median, SAD 1 mg): 1 h | Cmax ([2]; 3 mg, GeoMean, SAD 3 mg): 373 ng/mL | Cmax ([2]; 3 mg, Median, SAD 3 mg): 372 ng/mL | AUC(0-inf) ([2]; 20 mg, GeoMean, SAD 20 mg): 194 µg·h/mL | AUC(0-inf) ([2]; 20 mg, Median, SAD 20 mg): 180 µg·h/mL | AUC(0-t) ([2]; 20 mg, GeoMean, SAD 20 mg): 167 µg·h/mL | AUC(0-t) ([2]; 20 mg, Median, SAD 20 mg): 158 µg·h/mL | Cmax ([2]; 20 mg, Median, SAD 20 mg): 2260 ng/mL | Tmax ([2]; 20 mg, T max, Median, SAD 20 mg): 4 h | half-life ([2]; 20 mg, t 1/2, GeoMean, SAD 20 mg): 67.1 h | half-life ([2]; 20 mg, t 1/2, Median, SAD 20 mg): 68 h | AUC(0-inf) ([2]; 30 mg, GeoMean, SAD 30 mg): 272 µg·h/mL | AUC(0-inf) ([2]; 30 mg, Median, SAD 30 mg): 288 µg·h/mL | AUC(0-t) ([2]; 30 mg, GeoMean, SAD 30 mg): 251 µg·h/mL | AUC(0-t) ([2]; 30 mg, Median, SAD 30 mg): 273 µg·h/mL | Cmax ([2]; 30 mg, GeoMean, SAD 30 mg): 3370 ng/mL | Cmax ([2]; 30 mg, Median, SAD 30 mg): 3650 ng/mL | Tmax ([2]; 30 mg, T max, Median, SAD 30 mg): 4.5 h | half-life ([2]; 30 mg, t 1/2, GeoMean, SAD 30 mg): 65.7 h | half-life ([2]; 30 mg, t 1/2, Median, SAD 30 mg): 62.2 h | AUC(0-inf) ([2]; 50 mg, GeoMean, SAD 50 mg): 478 µg·h/mL | AUC(0-inf) ([2]; 50 mg, Median, SAD 50 mg): 471 µg·h/mL | AUC(0-t) ([2]; 50 mg, GeoMean, SAD 50 mg): 425 µg·h/mL | AUC(0-t) ([2]; 50 mg, Median, SAD 50 mg): 427 µg·h/mL | Cmax ([2]; 50 mg, GeoMean, SAD 50 mg): 5730 ng/mL | Cmax ([2]; 50 mg, Median, SAD 50 mg): 5820 ng/mL | Tmax ([2]; 50 mg, T max, Median, SAD 50 mg): 5 h | half-life ([2]; 50 mg, t 1/2, GeoMean, SAD 50 mg): 57 h | half-life ([2]; 50 mg, t 1/2, Median, SAD 50 mg): 57.3 h | half-life ([2]; Mean t 1/2, range, single administrations of 10–50 mg): 57 to 68 h | Tmax ([2]; Median T max, range, SAD doses of 0.3–3 mg): 0.5 to 2.1 h | Tmax ([2]; Median T max, range, SAD doses of 10–50 mg): 3.5 to 5 h | Estimated time to steady-state ([2]; preliminary PK data from the SAD phase): 11 days | qEEG gamma band power [3]: increased gamma band power | Free zagociguat concentration in human plasma, of total concentration [4]: 1.11% | Subjects discontinued from study drug due to ≥1 TEAE ([5]; SAD 0.3 mg (n = 6)): 0 n | Subjects with ≥1 SAE ([5]; SAD 0.3 mg (n = 6)): 0 n | Subjects with ≥1 TEAE ([5]; SAD 0.3 mg (n = 6)): 2 (33.3%) n (%) | Subjects with ≥1 study drug related TEAE ([5]; SAD 0.3 mg (n = 6)): 2 n | TEAEs ([5]; SAD 0.3 mg (n = 6)): 5 n | Subjects discontinued from study drug due to ≥1 TEAE ([5]; SAD 1 mg (n = 6)): 0 n | Subjects with ≥1 SAE ([5]; SAD 1 mg (n = 6)): 0 n | Subjects with ≥1 TEAE ([5]; SAD 1 mg (n = 6)): 2 (33.3%) n (%) | Subjects with ≥1 study drug related TEAE ([5]; SAD 1 mg (n = 6)): 1 n | TEAEs ([5]; SAD 1 mg (n = 6)): 5 n | Orthostatic hypotension TEAE ([5]; SAD 3 mg): One | Subjects discontinued from study drug due to ≥1 TEAE ([5]; SAD 3 mg (n = 6)): 0 n | Subjects with ≥1 SAE ([5]; SAD 3 mg (n = 6)): 0 n | Subjects with ≥1 TEAE ([5]; SAD 3 mg (n = 6)): 3 (50.0%) n (%) | Subjects with ≥1 study drug related TEAE ([5]; SAD 3 mg (n = 6)): 2 n | TEAEs ([5]; SAD 3 mg (n = 6)): 7 n | Subjects discontinued from study drug due to ≥1 TEAE ([5]; SAD 10 mg (n = 6)): 0 n | Subjects with ≥1 SAE ([5]; SAD 10 mg (n = 6)): 0 n | Subjects with ≥1 TEAE ([5]; SAD 10 mg (n = 6)): 2 (33.3%) n (%) | Subjects with ≥1 study drug related TEAE ([5]; SAD 10 mg (n = 6)): 2 n | TEAEs ([5]; SAD 10 mg (n = 6)): 7 n | Subjects discontinued from study drug due to ≥1 TEAE ([5]; SAD 20 mg (n = 6)): 0 n | Subjects with ≥1 SAE ([5]; SAD 20 mg (n = 6)): 0 n | Subjects with ≥1 TEAE ([5]; SAD 20 mg (n = 6)): 3 (50.0%) n (%) | Subjects with ≥1 study drug related TEAE ([5]; SAD 20 mg (n = 6)): 2 n | TEAEs ([5]; SAD 20 mg (n = 6)): 5 n | Subjects discontinued from study drug due to ≥1 TEAE ([5]; SAD 30 mg (n = 6)): 0 n | Subjects with ≥1 SAE ([5]; SAD 30 mg (n = 6)): 0 n | Subjects with ≥1 TEAE ([5]; SAD 30 mg (n = 6)): 5 (83.3%) n (%) | Subjects with ≥1 study drug related TEAE ([5]; SAD 30 mg (n = 6)): 5 n | TEAEs ([5]; SAD 30 mg (n = 6)): 13 n | Subjects with gastrointestinal (GI)-related TEAEs ([5]; SAD 50 mg (4/6 subjects)): 66.7% | Subjects discontinued from study drug due to ≥1 TEAE ([5]; SAD 50 mg (n = 6)): 0 n | Subjects with ≥1 SAE ([5]; SAD 50 mg (n = 6)): 0 n | Subjects with ≥1 TEAE ([5]; SAD 50 mg (n = 6)): 5 (83.3%) n (%) | Subjects with ≥1 study drug related TEAE ([5]; SAD 50 mg (n = 6)): 3 n | TEAEs ([5]; SAD 50 mg (n = 6)): 15 n | Subjects with gastrointestinal (GI)-related TEAEs ([5]; SAD all cohorts except 50 mg (1/6 subjects each)): 16.7% | Subjects with at least one dizziness TEAE ([5]; SAD all zagociguat-treated subjects (8 of 42), none on placebo): 19.0% | Subjects discontinued from study drug due to ≥1 TEAE [5, 10]: 0 n | Subjects with ≥1 SAE [5, 10]: 0 n | Subjects with ≥1 TEAE [5, 10]: 22 (52.4%) n (%) | Subjects with ≥1 study drug related TEAE [5, 10]: 17 n | TEAEs [5, 10]: 57 n | Tolerability ([5]; single doses up to 50 mg): well‐tolerated with no safety signals | Severity of observed TEAEs ([6]; across all study phases): mild and transient | Tolerability ([6]; all doses evaluated, all study phases): well‐tolerated | Bleeding time and bleeding events ([6]; all phases): no increases in bleeding time nor any bleeding events | Deaths or other serious AEs ([6]; all study phases): No deaths or other serious AEs
